Experimental data published in ChEMBL document CHEMBL4052683, “The discovery of benzoxazine sulfonamide inhibitors of NaV1.7: Tools that bridge efficacy and target engagement” (Bioorg Med Chem Lett, 2017).

Assays:
[1] = Clearance in pooled rat liver microsomes at 1 uM in presence of NADPH by LC-MS/MS method; type: ADME, microsome; settings: read-out: CLH
[2] = biological target: Sodium channel protein type 9 subunit alpha (Rattus norvegicus, UniProt O08562); test: Inhibition of rat NaV1.7 by cell based whole cell voltage clamp method
Sodium channel protein type 9 subunit alpha (Rattus norvegicus, UniProt O08562), sequence (O08562 whole entry): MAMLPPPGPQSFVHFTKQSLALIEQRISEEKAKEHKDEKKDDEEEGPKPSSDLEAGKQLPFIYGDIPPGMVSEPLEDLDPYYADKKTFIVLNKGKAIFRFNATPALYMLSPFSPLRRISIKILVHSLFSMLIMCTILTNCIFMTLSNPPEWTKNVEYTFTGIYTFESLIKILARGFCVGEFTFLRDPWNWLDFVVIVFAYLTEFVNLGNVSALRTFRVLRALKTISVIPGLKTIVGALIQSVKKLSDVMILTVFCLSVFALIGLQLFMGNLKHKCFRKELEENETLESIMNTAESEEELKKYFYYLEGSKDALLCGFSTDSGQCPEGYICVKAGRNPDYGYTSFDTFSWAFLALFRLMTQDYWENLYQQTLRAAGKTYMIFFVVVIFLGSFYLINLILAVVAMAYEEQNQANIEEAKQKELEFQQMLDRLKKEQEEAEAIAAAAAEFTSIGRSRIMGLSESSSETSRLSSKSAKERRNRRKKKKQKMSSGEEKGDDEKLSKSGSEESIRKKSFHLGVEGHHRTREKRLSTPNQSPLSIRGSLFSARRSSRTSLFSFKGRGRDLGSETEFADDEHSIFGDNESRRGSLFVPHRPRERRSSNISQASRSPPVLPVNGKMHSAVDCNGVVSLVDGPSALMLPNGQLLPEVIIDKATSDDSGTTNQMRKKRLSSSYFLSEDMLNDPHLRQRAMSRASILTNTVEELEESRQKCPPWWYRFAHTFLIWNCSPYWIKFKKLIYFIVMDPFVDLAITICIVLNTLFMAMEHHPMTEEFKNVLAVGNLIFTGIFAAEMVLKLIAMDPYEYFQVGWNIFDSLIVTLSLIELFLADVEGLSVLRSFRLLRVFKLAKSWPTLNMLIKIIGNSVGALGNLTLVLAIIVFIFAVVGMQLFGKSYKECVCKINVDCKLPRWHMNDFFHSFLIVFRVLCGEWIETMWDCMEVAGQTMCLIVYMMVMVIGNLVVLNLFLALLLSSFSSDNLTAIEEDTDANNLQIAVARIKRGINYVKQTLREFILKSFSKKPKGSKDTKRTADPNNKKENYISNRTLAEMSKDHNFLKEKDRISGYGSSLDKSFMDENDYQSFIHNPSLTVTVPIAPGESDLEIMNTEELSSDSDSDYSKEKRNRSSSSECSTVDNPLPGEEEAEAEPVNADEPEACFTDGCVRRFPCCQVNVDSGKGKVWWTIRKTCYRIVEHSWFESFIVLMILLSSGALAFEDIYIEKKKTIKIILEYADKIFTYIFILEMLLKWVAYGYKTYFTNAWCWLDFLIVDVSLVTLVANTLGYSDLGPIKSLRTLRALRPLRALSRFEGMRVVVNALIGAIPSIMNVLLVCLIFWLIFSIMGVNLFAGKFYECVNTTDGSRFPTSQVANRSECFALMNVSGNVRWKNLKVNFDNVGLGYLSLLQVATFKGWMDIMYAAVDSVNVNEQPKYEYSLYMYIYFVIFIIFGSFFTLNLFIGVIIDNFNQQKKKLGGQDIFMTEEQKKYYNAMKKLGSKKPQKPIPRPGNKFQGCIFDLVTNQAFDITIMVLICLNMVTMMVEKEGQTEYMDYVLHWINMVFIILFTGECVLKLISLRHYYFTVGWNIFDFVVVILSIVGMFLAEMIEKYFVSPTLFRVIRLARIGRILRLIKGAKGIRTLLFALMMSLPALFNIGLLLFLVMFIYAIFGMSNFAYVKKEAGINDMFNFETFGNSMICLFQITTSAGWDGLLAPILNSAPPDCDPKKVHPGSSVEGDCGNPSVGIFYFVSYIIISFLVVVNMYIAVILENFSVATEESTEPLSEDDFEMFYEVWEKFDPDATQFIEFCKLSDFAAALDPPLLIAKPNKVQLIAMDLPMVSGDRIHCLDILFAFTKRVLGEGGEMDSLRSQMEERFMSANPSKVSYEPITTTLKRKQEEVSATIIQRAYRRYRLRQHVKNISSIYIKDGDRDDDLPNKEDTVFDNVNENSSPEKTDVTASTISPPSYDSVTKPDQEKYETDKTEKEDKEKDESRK
How it was run: (§1)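 PatchXpress electrophysiology was run with a protocol giving about 20% channel inactivation. At least four concentrations at half-log spacing were applied one at a time, with washout, current recovery and holding voltage reset between each. Data were pooled from at least 10 cells, with 2–3 points per concentration, and fitted with a 4-parameter Hill curve to give one IC50.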

[3] = Apparent permeability in MDCK vector control cells at 5 uM; settings: dog
[4] = Clearance in pooled human liver microsomes at 1 uM in presence of NADPH by LC-MS/MS method; type: ADME, microsome; settings: read-out: CLH
[5] = biological target: Sodium channel protein type 5 subunit alpha (Homo sapiens, UniProt Q14524); test: Inhibition of human NaV1.5 expressed in […] cells at holding potential of -125 mV with test potentials to -10 mV by whole cell voltage clamp method; type: cell-based
[6] = biological target: T1, Sodium channel protein type 9 subunit alpha (Homo sapiens, UniProt Q15858); test: Inhibition of human NaV1.7 expressed in HEK293 cells at holding potential of -125 mV with test potentials to -10 mV by whole cell voltage clamp method; type: cell-based
T1 sequence (Q15858 whole entry): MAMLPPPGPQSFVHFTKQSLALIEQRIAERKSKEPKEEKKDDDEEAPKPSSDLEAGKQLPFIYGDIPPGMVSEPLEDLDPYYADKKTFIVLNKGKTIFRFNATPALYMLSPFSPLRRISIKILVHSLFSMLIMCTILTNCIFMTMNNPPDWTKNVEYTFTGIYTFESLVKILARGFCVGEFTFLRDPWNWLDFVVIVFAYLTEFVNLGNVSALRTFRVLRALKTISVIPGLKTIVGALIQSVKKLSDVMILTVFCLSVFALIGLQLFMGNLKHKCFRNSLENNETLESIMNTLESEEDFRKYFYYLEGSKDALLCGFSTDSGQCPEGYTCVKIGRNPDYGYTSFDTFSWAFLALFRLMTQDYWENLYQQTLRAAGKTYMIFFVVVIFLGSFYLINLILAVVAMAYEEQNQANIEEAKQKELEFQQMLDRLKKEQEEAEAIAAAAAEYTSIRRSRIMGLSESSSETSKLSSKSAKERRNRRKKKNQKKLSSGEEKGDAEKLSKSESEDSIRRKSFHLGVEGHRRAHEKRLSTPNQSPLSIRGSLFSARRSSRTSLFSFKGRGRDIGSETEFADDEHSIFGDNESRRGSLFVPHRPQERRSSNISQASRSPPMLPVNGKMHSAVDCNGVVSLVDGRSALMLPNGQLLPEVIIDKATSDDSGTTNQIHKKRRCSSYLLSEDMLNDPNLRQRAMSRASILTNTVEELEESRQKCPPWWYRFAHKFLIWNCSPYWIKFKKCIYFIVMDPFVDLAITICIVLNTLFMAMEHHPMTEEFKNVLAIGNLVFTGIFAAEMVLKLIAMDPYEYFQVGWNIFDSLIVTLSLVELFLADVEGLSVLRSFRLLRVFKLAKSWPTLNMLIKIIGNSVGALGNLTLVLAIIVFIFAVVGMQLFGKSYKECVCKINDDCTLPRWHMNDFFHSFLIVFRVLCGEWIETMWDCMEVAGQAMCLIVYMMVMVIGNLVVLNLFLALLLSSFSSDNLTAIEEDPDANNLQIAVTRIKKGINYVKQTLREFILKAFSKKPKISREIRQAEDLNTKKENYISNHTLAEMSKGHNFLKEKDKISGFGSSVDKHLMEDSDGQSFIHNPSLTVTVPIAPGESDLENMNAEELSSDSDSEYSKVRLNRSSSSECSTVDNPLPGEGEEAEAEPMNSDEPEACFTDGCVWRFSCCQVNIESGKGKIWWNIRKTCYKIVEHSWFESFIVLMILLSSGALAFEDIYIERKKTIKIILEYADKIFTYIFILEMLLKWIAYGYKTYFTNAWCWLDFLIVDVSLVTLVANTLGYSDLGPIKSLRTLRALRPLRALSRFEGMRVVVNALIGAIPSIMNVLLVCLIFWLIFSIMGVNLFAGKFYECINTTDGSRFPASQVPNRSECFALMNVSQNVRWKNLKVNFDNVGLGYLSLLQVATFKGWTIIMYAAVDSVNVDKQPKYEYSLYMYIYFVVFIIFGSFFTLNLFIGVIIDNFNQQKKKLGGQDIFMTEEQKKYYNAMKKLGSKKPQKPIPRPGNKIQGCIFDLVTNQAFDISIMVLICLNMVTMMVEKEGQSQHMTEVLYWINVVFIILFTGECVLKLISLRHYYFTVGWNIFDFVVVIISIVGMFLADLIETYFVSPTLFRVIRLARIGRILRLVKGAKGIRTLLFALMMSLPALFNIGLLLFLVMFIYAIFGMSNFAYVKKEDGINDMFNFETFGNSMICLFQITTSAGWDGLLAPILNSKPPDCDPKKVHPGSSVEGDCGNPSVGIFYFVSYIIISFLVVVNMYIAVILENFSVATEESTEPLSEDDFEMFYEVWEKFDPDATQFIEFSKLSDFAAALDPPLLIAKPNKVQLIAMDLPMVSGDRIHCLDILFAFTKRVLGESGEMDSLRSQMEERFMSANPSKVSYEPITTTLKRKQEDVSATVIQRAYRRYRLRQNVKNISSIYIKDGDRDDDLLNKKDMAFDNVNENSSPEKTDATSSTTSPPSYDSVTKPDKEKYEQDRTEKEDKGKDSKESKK

Homo sapiens = species on record: Homo sapiens; test: Selectivity index, ratio of IC50 for human NaV1.5 expressed in […] cells to IC50 for human NaV1.7 expressed in HEK293 cells; type: cell-based
[7] = Clearance in rat at 0.5 mg/kg, iv by LC-MS/MS method; type: ADME, organism-based; settings: in vivo
How it was run: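 Male rats got 0.5 mg/kg IV as a DMSO solution. Unbound clearance was taken as rat clearance divided by the unbound fraction from equilibrium dialysis.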

Rattus norvegicus = test: Unbound clearance in rat at 0.5 mg/kg, iv by LC-MS/MS method; type: ADME, organism-based; settings: in vivo
How it was run: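 Male rats given 0.5 mg/kg intravenously as a solution in DMSO. Unbound clearance was calculated as rat clearance divided by unbound fraction, with unbound fraction determined by equilibrium dialysis.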

[8] = Dissociation constant, pKa of the compound; type: physicochemical
[9] = Inhibition of cynomolgus monkey NaV1.7 by whole cell voltage clamp method; settings: Macaca fascicularis; how it was run: as §1
[10] = biological target: Sodium channel protein type 9 subunit alpha (Mus musculus, UniProt Q62205); test: Inhibition of mouse NaV1.7 by whole cell voltage clamp method; how it was run: as §1
[11] = biological target: T1, Sodium channel protein type 9 subunit alpha; test: Displacement of (P)-1-(30-chloro-2-fluoro-5,50-dimethoxy-[1,10biphenyl]-4-yl)-N-(isoxazol-3-yl)-2-oxo-1,2-dihydroquinoline-6-sulfonamide[50-methoxy-C3H3] from human NaV1.7 expressed in HEK293 cell membranes incubated for 1 hr by beta counting method
How it was run: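 Human NaV1.7 radioligand displacement using the tritiated 5'-methoxy-labelled dihydroquinoline sulfonamide ligand, which binds the VSDIV pocket.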

SMILES | microsomal CLint at 1 µM [1] [µL/min/mg] | IC50 [2] [nM] | Papp at 5 µM [3] [×10⁻⁶ cm/s] | microsomal CLint at 1 µM [4] [µL/min/mg] | IC50 [5] [nM] | IC50 [6] [nM] | Ratio IC50 (Homo sapiens) | clearance [7] [mL/min/kg] | CL free (Rattus norvegicus) [mL/min/kg] | pKa [8] | IC50 [9] [nM] | IC50 [10] [nM] | IC50 [11] [nM]
COc1cc(F)ccc1N1CCOc2cc(S(=O)(=O)Nc3nccs3)ccc21 | > 399 | 880 | 36 | 110 | > 30000 | 280 | > 100 | – | – | – | – | – | –
N#Cc1cc(C(F)(F)F)ccc1N1CCOc2c1ccc(S(=O)(=O)Nc1nccs1)c2F | < 14 | 1700 | 38 | < 14 | 2100 | – | – | – | – | – | – | – | –
N#Cc1cc(C(F)(F)F)ccc1N1CCOc2cc(S(=O)(=O)Nc3nccs3)cc(F)c21 | < 14 | 560 | 26 | < 14 | 650 | – | – | – | – | – | – | – | –
COc1ccccc1N1CCOc2cc(S(=O)(=O)Nc3nccs3)ccc21 | 297 | 1600 | 28 | 68 | > 30000 | – | > 79 | – | – | – | – | – | –
N#Cc1cc(C(F)(F)F)ccc1N1CCOc2cc(S(=O)(=O)Nc3cscn3)ccc21 | < 14 | – | 39 | 55 | – | – | – | – | – | – | – | – | –
O=S(=O)(Nc1ccncn1)c1ccc2c(c1)OCCN2c1ccc(C(F)(F)F)cc1C1=CCNCC1 | – | > 30000 | 1 | – | 1500 | – | 11 | 43.3 | 233 | – | – | – | –
N#Cc1cc(C(F)(F)F)ccc1N1CCOc2cc(S(=O)(=O)Nc3nccs3)ccc21 | < 14 | 1100 | 22 | < 14 | 1500 | – | 8 | 5.5 | 517 | 7 | – | – | –
Cn1nccc1-c1ccccc1Oc1ccc(S(=O)(=O)Nc2nccs2)cc1C#N | – | 4200 | – | – | – | – | – | – | – | – | 20 | 130 | –
O=S(=O)(Nc1ccncn1)c1ccc2c(-c3ccc(C(F)(F)F)cc3C3=CCNCC3)cccc2c1 | – | > 30000 | 1.3 | – | > 30000 | 90 | > 330 | 28.3 | 667 | – | 100 | 4300 | –
N#Cc1cc(C(F)(F)F)ccc1N1CCOc2cc(S(=O)(=O)Nc3ccncn3)ccc21 | < 14 | 3000 | 9.7 | < 14 | 4600 | – | 10 | 2.83 | 120 | 5.8 | – | – | –
COc1cc(C(F)(F)F)ccc1N1CCOc2cc(S(=O)(=O)Nc3nccs3)ccc21 | 53 | 390 | – | 30 | – | – | – | – | 667 | – | – | – | –
COc1cc(C#N)ccc1N1CCOc2cc(S(=O)(=O)Nc3nccs3)ccc21 | 22 | 850 | 20 | 36 | 14000 | 250 | 56 | 14 | 883 | – | – | – | –
N#Cc1cc(C(F)(F)F)ccc1N1CCOc2cc(S(=O)(=O)Nc3ncns3)ccc21 | 34 | – | 1.6 | < 14 | – | 90 | – | 10.7 | 1180 | 3.8 | – | – | 21
N#Cc1cc(C(F)(F)F)ccc1N1CCOc2cc(S(=O)(=O)Nc3ncco3)ccc21 | < 14 | – | 6.4 | 15 | – | – | – | – | – | – | – | – | –
N#Cc1cc(C(F)(F)F)ccc1N1CCOc2cc(S(=O)(=O)Nc3ccno3)ccc21 | < 14 | – | < 1 | 32 | – | – | – | – | – | – | – | – | –
N#Cc1cc(C(F)(F)F)ccc1N1CCOc2cc(S(=O)(=O)Nc3nccs3)c(Cl)cc21 | 21 | 50 | 27 | 22 | 610 | 390 | – | – | – | – | 300 | 100 | 20
